# According to ChEMBL document CHEMBL1150117, “Two new subergane-based sesquiterpenes from a Taiwanese Gorgonian coral Subergorgia suberosa” (2002):
# Tests used:
# HeLa = assay: Cytotoxicity against human HeLa cells after 4 hrs by MTT assay; assay type: functional; conditions: read-out: ED50 (the source's name)
# Outline: (§1)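 KB and HeLa cells from ATCC; growth inhibition read by MTT colorimetric method; ED50 in μg/mL.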
# KB = assay: Cytotoxicity against human KB cells after 4 hrs by MTT assay; assay type: functional; conditions: read-out: ED50 (the source's name); outline: as §1
smiles,measurement,setting,value
COC(=O)C1=C[C@@]2(C)CC[C@@H]3[C@@H](C)C[C@H](OC(C)=O)[C@@]32[C@@H]1C,EC50,HeLa,> 10 µg/mL
same,EC50,KB,> 10 µg/mL
C[C@@H]1CC(=O)[C@@]23[C@@H](C)C(C(=O)O)=C[C@]2(C)CC[C@@H]13 [SUBERGORGIC ACID],EC50,HeLa,> 10 µg/mL
same,EC50,KB,> 10 µg/mL
C[C@@H]1C(CO)=C[C@@]2(C)CC[C@@H]3[C@@H](C)CC[C@@]132 [SUBERGORGIOL],EC50,HeLa,> 10 µg/mL
same,EC50,KB,> 10 µg/mL
C[C@@H]1C(C(=O)O)=C[C@@]2(C)CC[C@@H]3[C@@H](C)C[C@H](O)[C@@]132,EC50,HeLa,> 10 µg/mL
same,EC50,KB,> 10 µg/mL
CC(=O)O[C@H]1C[C@H](C)[C@H]2CC[C@]3(C)C=C(C(=O)O)[C@@H](C)[C@]123,EC50,HeLa,> 10 µg/mL
same,EC50,KB,> 10 µg/mL
COC(=O)C1=C[C@@]2(C)CC[C@@H]3[C@@H](C)CC(=O)[C@@]32[C@@H]1C [SUBERGORGIC ACID METHYL ESTER],EC50,KB,4.3 µg/mL
